Data published in ChEMBL document CHEMBL1124171, “Ergolines as selective 5-HT1 agonists” (J Med Chem, 1988).

Experiments:
Rattus norvegicus [1] = species: Rattus norvegicus; assay: Effect of […] on the elevation of serum corticosterone at a dose 100 ug/mL No pretreatment; format: functional, organism-based
How it was run: (§1)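 Rats got p-chlorophenylalanine (300 mg/kg, ip) or no pretreatment. 24 h later, drug (0.3 mg/kg, sc, dilute HCl) or p-chloroamphetamine HCl (2.5 mg/kg, ip) was given, and rats were killed 1 h after. Serum corticosterone was measured spectrofluorometrically. Results are mean ± SE, five male Wistar rats/group.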

Rattus norvegicus [2] = species: Rattus norvegicus; assay: Effect of […] on the elevation of serum corticosterone at a dose 100 ug/mL PCPA pretreament; format: functional, organism-based; how it was run: as §1
Rattus norvegicus [3] = species: Rattus norvegicus; assay: Effect of fluoxetine on the elevation of serum corticosterone at a dose 100 ug/mL, Fluoxetine pretreament; format: functional, organism-based
How it was run: as §1, with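 “fluoxetine HCl (10” for “p-chlorophenylalanine (300”, “16” for “24”, “with decapitation” for “and rats were killed”, “rats/group, P < 0.05.” for “rats/group.”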

Rattus norvegicus [4] = species: Rattus norvegicus; assay: Effect of fluoxetine on the elevation of serum corticosterone at a dose 100 ug/mL, No pretreatment; format: functional, organism-based
How it was run: as §1, with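 “fluoxetine HCl (10” for “p-chlorophenylalanine (300”, “16” for “24”, “with decapitation” for “and rats were killed”, “rats/group, P < 0.05.” for “rats/group.”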

Rattus norvegicus [5] = assay: Effect on 3,4-dihydroxyphenylacetic acid concentration in rat striatum, after 1 mg/kg sc administration; format: functional; details: route subcutaneous
How it was run: (§2)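 Male Wistar rats (~150 g) were given drug or apomorphine HCl sc and decapitated 1 h later. Striatal DOPAC and HVA were quantified by LC with electrochemical detection. Results are mean ± SE, five rats/group, P < 0.05.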

Rattus norvegicus [6] = assay: Effect on homovanillic acid concentration in rat striatum, after 10 mg/kg sc administration; format: functional; details: route subcutaneous; how it was run: as §2
Rattus norvegicus [7] = assay: Effect on 3,4-dihydroxyphenylacetic acid concentration in rat striatum, after 10 mg/kg sc administration; format: functional; details: route subcutaneous; how it was run: as §2
Rattus norvegicus [8] = assay: Effect on homovanillic acid concentration in rat striatum, after 1 mg/kg sc administration; format: functional; details: route subcutaneous; how it was run: as §2
Rattus norvegicus [9] = assay: Effect on 3,4-dihydroxyphenylacetic acid concentration in rat striatum, after 3 mg/kg sc administration; format: functional; details: route subcutaneous; how it was run: as §2
Rattus norvegicus [10] = assay: Effect on homovanillic acid concentration in rat striatum, after 3 mg/kg sc administration; format: functional; details: route subcutaneous; how it was run: as §2
[11] = (§3) Ratio of affinity towards 5-HT1 to 5-HT2 receptor
How it was run: (§4)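 Frontal cortex from male Wistar rats (140–160 g), homogenate pellet in 0.05 M Tris with 10 μM pargyline and 4 mM Ca²⁺, 250–350 μg protein/sample. 5-HT1: 2 nM [³H]-5-HT, nonspecific with 10 μM 5-HT. […] Eleven concentrations, 0.1–10 000 nM, in duplicate. IC50 from curve fitting of specific binding.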

[12] = target: T1, Serotonin 1 (5-HT1) receptor (Rattus norvegicus, UniProt P28564+P30940+P19327+P28565); assay: Tested for its binding affinity towards 5-hydroxytryptamine 1 receptor in rat cortical membrane homogenates using radioligand ([3H]5-HT) binding assay.; format: cell membranes; how it was run: as §4
[13] = target: Serotonin 2 (5-HT2) receptor (Rattus norvegicus, UniProt P30994+P08909+P14842); assay: Binding affinity at 5-hydroxytryptamine 2 receptor from rat frontal cortex homogenates by [3H]-spiperone displacement.; format: tissue-based
Rattus norvegicus [14] = assay: Minimum effective dose required to increase (MED) corticosterone in rat serum, sc; format: functional; details: read-out: MED
How it was run: (§5)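 Male Wistar rats (~150 g). Compound in dilute HCl given sc at graded doses 1 h before decapitation. Whole-brain 5-HIAA measured by LC with electrochemical detection; serum corticosterone measured spectrofluorometrically. Minimum effective dose is the lowest dose giving a significant difference from control (P < 0.05).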

Rattus norvegicus [15] = assay: Minimum effective dose required to suppressing (MED) 5HIAA concentration in rat when administered sc; format: functional; details: read-out: MED; how it was run: as §5
[16] = target: T1, Serotonin 1 (5-HT1) receptor; assay: Binding affinity towards 5-hydroxytryptamine 1 receptor using [3H]5-HT as a radioligand from rat frontal cortex homogenates; format: tissue-based
[17] = as §3; format: functional; how it was run: as §4
[18] = target: T1, Serotonin 1 (5-HT1) receptor; assay: Binding affinity towards 5-hydroxytryptamine 1 receptor in rat frontal cortex homogenates using [3H]5-HT as a radioligand; format: tissue-based
How it was run: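 Frontal cortex from male Wistar rats (140–160 g), pellet in 0.05 M Tris with 10 μM pargyline and 4 mM Ca²⁺, 250–350 μg protein/sample. 2 nM [³H]-5-HT; nonspecific binding with 10 μM 5-HT; specific binding = total minus nonspecific. Eleven test concentrations, 0.1–10 000 nM, in duplicate.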

CC(N)Cc1ccc(Cl)cc1 (configuration not stated)
Serum corticosterone (Rattus norvegicus [1]): 51.1 µg/mL
Serum corticosterone (Rattus norvegicus [2]): 14.9 µg/mL
Serum corticosterone (Rattus norvegicus [3]): 29.5 µg/mL
Serum corticosterone (Rattus norvegicus [4]): 69.4 µg/mL

CN1CCc2cccc3c2[C@H]1Cc1ccc(O)c(O)c1-3 [APOMORPHINE]
DOPAC (Rattus norvegicus [5]): 2.97
HVA (Rattus norvegicus [6]): 0.91
DOPAC (Rattus norvegicus [7]): 1.73
HVA (Rattus norvegicus [8]): 1.59
DOPAC (Rattus norvegicus [9]): 2.33
HVA (Rattus norvegicus [10]): 1.14

C[C@@H]1C=C2c3cccc4c3[C@H](C[C@H]2N(C)C1)CN4C
Selectivity ratio [11]: 8
IC50 [12]: 160 nM
IC50 [13]: 1250 nM

CN1C[C@H](CO)C=C2c3cccc4c3[C@@H](CN4)C[C@H]21
Selectivity ratio [11]: 102
minimal effective dose (Rattus norvegicus [14]): 0.1 mg/kg
minimal effective dose (Rattus norvegicus [15]): 1 mg/kg
IC50 [16]: 26 nM
IC50 [13]: 2650 nM

CC1=C[C@@H]2c3cccc4[nH]cc(c34)C[C@H]2N(C)C1 [AGROCLAVINE]
Selectivity ratio [11]: 2
IC50 [12]: 140 nM
IC50 [13]: 270 nM

C[C@H]1C=C2c3cccc4[nH]cc(c34)C[C@H]2N(C)C1
Selectivity ratio [11]: 1
IC50 [12]: 80 nM
IC50 [13]: 130 nM

C[C@H]1C=C2c3cccc4c3[C@@H](CN4)C[C@H]2N(C)C1
minimal effective dose (Rattus norvegicus [14]): 0.003 mg/kg
minimal effective dose (Rattus norvegicus [15]): 0.001 mg/kg
IC50 [16]: 20 nM
IC50 [13]: > 1000 nM
Selectivity ratio [17]: > 50

C[C@@H]1C[C@@H]2c3cccc4c3[C@@H](CN4)C[C@H]2N(C)C1
Selectivity ratio [11]: 11
IC50 [13]: 4220 nM
IC50 [18]: 390 nM

C=C1C=C2c3cccc4[nH]cc(c34)C[C@H]2N(C)C1
Selectivity ratio [11]: 7
IC50 [12]: 20 nM
IC50 [13]: 140 nM

CC1=C[C@@H]2c3cccc4c3[C@@H](CN4)C[C@H]2N(C)C1
Selectivity ratio [11]: 14
IC50 [13]: 1850 nM
IC50 [18]: 130 nM

CSC[C@@H]1C=C2c3cccc4c3[C@@H](CN4)C[C@H]2N(C)C1
Selectivity ratio [11]: 66
minimal effective dose (Rattus norvegicus [14]): 1 mg/kg
minimal effective dose (Rattus norvegicus [15]): 0.1 mg/kg
IC50 [16]: 20 nM
IC50 [13]: 1330 nM

C[C@@H]1C=C2c3cccc4[nH]cc(c34)C[C@H]2N(C)C1
Selectivity ratio [11]: 22
IC50 [12]: 5 nM
IC50 [13]: 110 nM

COC(=O)[C@@H]1C=C2c3cccc4c3[C@@H](CN4)C[C@H]2N(C)C1
Selectivity ratio [11]: 40
IC50 [12]: 40 nM
IC50 [13]: 1620 nM

CCCN1C[C@H](C)C=C2c3cccc4c3[C@@H](CN4)C[C@H]21
Selectivity ratio [11]: > 5
IC50 [12]: 240 nM
IC50 [13]: > 1000 nM

CN1C[C@H](CSc2ccccn2)C=C2c3cccc4c3[C@@H](CN4)C[C@H]21
Selectivity ratio [11]: 28
IC50 [12]: 3 nM
IC50 [13]: 110 nM

CN1C[C@H](CO)C=C2c3cccc4[nH]cc(c34)C[C@H]21
Selectivity ratio [11]: 11
IC50 [12]: 15 nM
IC50 [13]: 160 nM

CN1C[C@H](CSc2ccccc2)C=C2c3cccc4c3[C@@H](CN4)C[C@H]21
Selectivity ratio [11]: 26
IC50 [12]: 8 nM
IC50 [13]: 210 nM

C=C1C=C2c3cccc4c3[C@@H](CN4)C[C@H]2N(C)C1
Selectivity ratio [11]: 48
IC50 [16]: 80 nM
IC50 [13]: 3820 nM

CN1C[C@H](CO)C[C@@H]2c3cccc4[nH]cc(c34)C[C@H]21
Selectivity ratio [11]: 4
IC50 [16]: 120 nM
IC50 [13]: 450 nM

CN1C[C@H](CC#N)C=C2c3cccc4c3[C@@H](CN4)C[C@H]21
Selectivity ratio [11]: 106
IC50 [12]: 20 nM
minimal effective dose (Rattus norvegicus [14]): 0.1 mg/kg
minimal effective dose (Rattus norvegicus [15]): 0.1 mg/kg
IC50 [13]: 2120 nM
